Bioassay records from PubChem.
This excerpt belongs to a sample that is enriched for hits.
HSF-1 act – increases HSF-1 driven luciferase reporter signal. NIH3T3-HGL HSF-1 luciferase reporter, MG132, 8 h; 100% = twice DMSO control signal. activation, % at 9 µM. 300,000 compounds, 1.7% hits. AID 504408;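 active = mean replicate activation of at least 50% with a set share of replicates each reaching 50%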;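 also: 0% = median of the neutral control wells and 100% = twice that signal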
Hsp70 act – transcriptional activators of Hsp70; AID 1203; activation, % at 10 µM; 200,000 compounds, 0.04% hits; HeLa Hsp70 promoter luciferase reporter, luminescence; scaled: vehicle 0, proteasome-inhibitor control 100%;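 active = activation above the mean across all tested compounds plus 3 SD, cutoff set per campaign, cut at about 5.5% in these data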;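 also: 100% = MG132 at 30 µM as the positive control and 0% = DMSO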
Lmaj promast – Leishmania major promastigote growth inhibition; Leishmania major promastigotes, resazurin fluorescence viability; inhibition, % at 10 µM; 200,000 compounds, 9% hits; in the data active = inhibition above about 50%;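 also: promastigotes grown with compound for 44 hours at 28 °C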
HSF1 inh – HSF1 inhibition. NIH3T3-HGL HSE-luciferase, MG132-induced, luminescence 8 h; active compounds read low. activity change, negative = inhibition, % at 7.5 µM (by protocol). 300,000 compounds, 0.77% hits;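 active = more than half of replicate wells show activity change below -50%, luminescence cut by over half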;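 also: luciferase reports HSF-1 transcriptional activity via heat shock element; 0% = median of DMSO wells and -100% = zero luminescence signal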
T cruzi inh – blocks replication of Trypanosoma cruzi. AID 1885. inhibition, % (test concentration not listed). 300,000 compounds, 1.4% hits. T. cruzi beta-gal in NIH3T3, luminescence, 90 h;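 active = mean inhibition across valid replicates above about 55%, limit read from the data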;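 also: signal also drops with host cell toxicity which is not excluded here; 0% = plate median of DMSO wells and 100% = zero luminescence signal; higher percent means less beta-gal luminescence so fewer parasites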
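Incubation – ≥90 h infection period, 3 h prior cell attachment · System – NIH/3T3 fibroblasts plus reporter T. cruzi · Doses – compound pinned at 50 nL/well, DMSO · Read-out basis – percent inhibition of parasite-derived β-gal signal · Signal – luminescent β-galactosidase signal after 60 min lysis · Also added – 5000 T. cruzi trypomastigotes/well · Medium – Low-serum DMEM with 2% FBS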
The depositor's hits bear a star; u = inconclusive; x = not tested or not shown.

SMILES	HSF-1 act	Hsp70 act	Lmaj promast	HSF1 inh	T cruzi inh
O=C(N1CCN(c2ccccc2)CC1)C12CC3CC(CC(C3)C1)C2	1.8	0.0	95.2*	0.9	-2.4
CCOC(=O)N1CCN(CCC(=O)Nc2ccc(OC(F)(F)F)cc2)CC1	-17.2	-0.1	91.6*	-2.9	-39.3
Clc1cc(Br)ccc1OCCCNCc1ccccc1	29.1	0.1	99.2*	-6.2	37.4
Cc1ccc(C(=O)/C=C/c2cn(CC(O)CN3CCOCC3)c3ccccc23)cc1 (stereo not given)	x	-0.3	52.9*	x	x
COc1ccc(CCNC(=O)CSc2ccc(-c3ccccc3)nn2)cc1	4.0	-0.4	-1.3	-5.9	-11.6
CCOc1ccc(NC(=O)Cn2c(=O)n(CCCC(=O)NC3CCN(Cc4ccccc4)CC3)c(=O)c3ccccc32)cc1	-1.7	x	x	4.6	19.1
CN(CCc1ccccn1)C(=O)CCC1CCCN(C(=O)c2c3c(nn2C)CCCC3)C1 (stereo not given)	1.1	-0.4	-3.2	-4.9	8.6
CC1CCC(C(C)C)C(OC(=O)Cn2c(-c3ccc(Cl)cc3)[n+](C)c3ccccc32)C1 (stereo not given)	11.0	x	x	-4.2	51.6
O=c1c(CN2CCN(Cc3ccccc3)CC2)coc2ccc(Cl)cc12	-8.4	-0.1	76.0*	-4.9	16.0
CCOP(=O)(OCC)c1nc(-c2cccc3ccccc23)oc1NCc1ccc(OC)cc1	10.2	-0.2	70.7*	11.6	57.4*
CC[n+]1ccc(/C=C/c2c[nH]c3ccccc23)cc1	-10.5	x	x	-9.4	70.5*
CC(Nc1nc(-c2ccccc2)nc2ccccc12)c1ccccc1 (stereo not given)	10.5	0.8	97.6*	10.8	25.4
CN(c1ccccc1)S(=O)(=O)c1ccc(Cl)c(C(=O)Nc2nc3ccccc3[nH]2)c1	-7.0	-0.3	99.2*	-3.9	-1.6
CC1CCN(CCCCOc2cccc(Br)c2)CC1	-16.1	-0.2	95.2*	-0.3	10.4
O=c1[nH]c(NC2CCCCC2)c([N+](=O)[O-])c(=O)[nH]1	-8.2	0.1	-7.5	-0.9	-16.3
O=C(N/N=C/c1cccc2ccccc12)c1ccccc1Cl	23.4	x	x	9.8	-9.3
Cc1ccc2ncnc(Nc3cccc(C(=O)O)c3)c2c1	-5.2	0.0	4.2	1.1	-12.6
O=C(NCCSCc1ccco1)Nc1ccc(Cl)cc1	42.0	-0.1	11.5	31.9	12.3
CC(=O)Nc1ccc(S(=O)(=O)N(Cc2ccco2)Cc2cc3ccccc3[nH]c2=O)cc1	19.3	x	x	-5.1	18.5
CCc1ccccc1NC(=O)CCc1c(C)nc(SC)nc1C	14.0	x	x	6.3	-2.0
Cc1cc(=O)oc2cc(O)cc(OCc3ccccc3)c12	0.2	x	x	0.2	x
CCOc1cccc2sc(N(CCCN(C)C)C(=O)c3ccc(S(=O)(=O)N(C)c4ccccc4)cc3)nc12	7.6	-0.2	88.3*	1.4	55.9*
Clc1cccc(CN2CCc3c([nH]c4ccccc34)C2)c1	15.1	x	x	-4.9	58.9*
COc1ccc(Cl)cc1N(CC(=O)Nc1ccccc1C(=O)NCc1ccco1)S(C)(=O)=O	4.0	0.2	82.7*	-3.8	-0.9
CCCCn1c(SCC(=O)N(CC)C2CCS(=O)(=O)C2)nc2cc(S(N)(=O)=O)ccc21 (stereo not given)	1.5	0.3	-3.7	0.9	-4.5
SMILES	HSF-1 act	Hsp70 act	Lmaj promast	HSF1 inh	T cruzi inh
CCOC(=O)c1c(C)n(-c2ccccc2)c2ccc(O)c(CN(C)C)c12	5.5	0.2	94.3*	1.8	38.9
CC1=C(C(=O)OCc2ccccc2)C(c2ccccc2OS(=O)(=O)c2ccc([N+](=O)[O-])cc2)NC(=O)N1CCCC(=O)O (stereo not given)	38.6	x	x	22.8	26.1
COc1ccc(-c2csc(-c3ccccc3)n2)c(OC)c1	54.5*	0.0	-8.2	17.0	-8.6
CNC(=O)C1(C(F)(F)F)C/C(=C\CCO)CCCO1 (stereo not given)	1.7	x	x	-1.6	3.2
C=CCNCCCCOc1cccc(Br)c1	x	-0.1	96.1*	x	13.5
COc1ccccc1CCNC(=O)/C(=C/c1cccnc1)NC(=O)c1ccccc1	2.7	-0.5	9.2	-2.6	5.5
NS(=O)(=O)c1ccc(CCNc2ncnc3sccc23)cc1	23.9	0.0	22.7	5.8	9.8
COc1cccc(OCCNC(=O)c2cc([N+](=O)[O-])cc([N+](=O)[O-])c2)c1	29.2	-0.1	83.4*	8.9	61.1*
O=C(N/N=C\c1cn[nH]c1-c1ccccc1)c1cccnc1	7.2	0.6	-8.1	-2.4	-18.5
CCn1c(=O)cc(OCC(=O)NCCCN2CCCC2=O)c2ccccc21	-4.8	x	x	-3.9	-0.7
O=C(O)COn1c(-c2ccc(Cl)cc2)nc2ccc(Cl)cc21	92.1*	0.1	5.2	63.0	-12.2
Cc1ccccc1NC(=O)c1cc(C(=O)c2cc(Cl)ccc2O)cn(-c2ccccc2C)c1=O	-1.1	0.1	60.9*	3.3	1.6
Cc1ccccc1N(CC(=O)N/N=C/c1ccc(Cl)cc1)C(=O)c1ccccc1	6.2	-0.2	67.5*	-4.7	14.8
Cc1nnc(SCC(=O)c2cc(C)n(-c3ccc4c(c3)OCO4)c2C)s1	32.8	-0.3	60.8*	-7.4	-1.9
Cc1cc2nc(-c3ccc(SCc4ccccn4)nc3)[nH]c2cc1C	23.9	-0.2	64.4*	18.8	-9.8
O=C(COc1ccccc1)Nc1ccc(S(=O)(=O)Nc2ncccn2)cc1	-5.8	-0.3	-5.7	-6.6	-11.4
[O-]/[N+](=C\c1ccco1)c1ccc(Cl)cc1	98.8*	x	x	54.5	-8.6
O=C(Cn1nc(-c2ccc(Cl)cc2)ccc1=O)NCC1CCCO1 (stereo not given)	-64.0	-0.2	-9.8	-56.6*	-16.2
O=C(CCC1CCCCC1)N1CCN(Cc2ccc3c(c2)OCO3)CC1	-7.8	0.0	96.0*	0.1	48.2
COc1ccc2[nH]c(C(=O)Nc3ccc(C)c(F)c3)cc2c1	26.8	x	x	2.1	18.8
COc1cc(/C=N/NC(N)=O)cc(Br)c1OCc1ccccc1C	19.0	-0.4	-3.8	1.6	-21.3
Cc1cc(C)cc(OCCCOc2cccc3cccnc23)c1	5.0	0.1	81.5*	4.3	16.7
CC1=C(C)/C(=N\OS(=O)(=O)c2ccc(C)cc2)C=CC1=O	x	2.9	100.5*	x	x
CCn1c(O)c(C=Nc2ccccc2)oc1=S	-72.2	-0.3	-3.4	-67.2*	7.7
O=C(Nc1nc2cc3c(cc2s1)OCO3)C1CC1	15.6	x	x	6.1	56.4*
COc1cccc(OC)c1OCCNCCO	0.4	-0.2	11.1	-5.2	-16.9
CN1CCCN(C(=O)/C=C/c2ccc(Cl)cc2Cl)CC1	4.3	-0.2	99.4*	-3.9	28.3
C/C(N)=C(/C#N)C(=O)CSc1nc(-c2ccccc2)c(-c2ccccc2)o1	5.0	x	x	-1.8	59.4*
COc1ccc(OC)c(-c2cc(C(=O)Nc3c(C)nn(Cc4ccc(Cl)cc4)c3C)no2)c1	19.8	-0.1	51.7*	14.2	u
